Measured values reported in ChEMBL document CHEMBL1141591, “Lipophilic modifications to dinucleoside polyphosphates and nucleotides that confer antagonist properties at the platelet P2Y12 receptor” (J Med Chem, 2008).
Calls of active or inactive are those of the source. The rule behind the calls is not given here.

Key:
P2Y purinoceptor 1 [1] = target: T1, P2Y purinoceptor 1 (Homo sapiens, UniProt P47900); assay: Agonist activity at human recombinant P2Y1 receptor expressed in human 1321 cells at 100 uM by calcium mobilization assay; format: functional, cell-based
Procedure, shortened: (§1)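 1321N1 human astrocytoma cells expressing the recombinant receptor were loaded with Fluo-3 AM (2.5 µM final) for 60 min at 25 °C. Assay buffer: KCl 10, NaCl 118, CaCl2 2.5, MgCl2 1, HEPES 20, glucose 10 mM, pH 7.4. Cells were washed and then stimulated with compound. Intracellular calcium was read as the change in fluorescence (FLIPR). Values are EC50 in µM. SR means 5–20% of maximal response at the top concentration, usually 100 µM. NR means no response.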

P2Y purinoceptor 2 [2] = target: T2, P2Y purinoceptor 2 (Homo sapiens, UniProt P41231); assay: Agonist activity at P2Y2 receptor expressed in human 1321 cells by calcium mobilization assay; format: functional, cell-based
[3] = target: P2Y purinoceptor 12 (Homo sapiens) (UniProt Q9H244); assay: Antagonist activity at P2Y12 receptor assessed as inhibition of ADP-induced human platelet aggregation by washed platelet assay at 100 uM; format: functional
Procedure, shortened: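 Blood from healthy volunteers was anticoagulated with ACD and spun at 180g for 15 min to give PRP. Platelets were washed three times in HEPES-buffered saline, pH 7.4, with 0.2% BSA and 5 µM PGI2, then resuspended with 0.25 U/mL apyrase. The suspension held 1 mg/mL fibrinogen at 37 °C, stirred at 1000 rpm. Compound (usually 1 nM–100 µM) was added for 2 min, then ADP at EC90 (usually 1–10 µM). Optical aggregation was recorded for 8 min. IC50 came from a four-parameter logistic fit.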

P2Y purinoceptor 6 [4] = target: T3, P2Y purinoceptor 6 (Homo sapiens, UniProt Q15077); assay: Agonist activity at P2Y6 receptor expressed in human 1321 cells by calcium mobilization assay; format: functional, cell-based; procedure, shortened: as §1
P2Y purinoceptor 2 [5] = target: T2, P2Y purinoceptor 2; assay: Agonist activity at P2Y2 receptor expressed in human 1321 cells at 100 uM by calcium mobilization assay; format: functional, cell-based; procedure, shortened: as §1
P2Y purinoceptor 6 [6] = target: T3, P2Y purinoceptor 6; assay: Agonist activity at P2Y6 receptor expressed in human 1321 cells at 100 uM by calcium mobilization assay; format: functional, cell-based; procedure, shortened: as §1
[7] = target: P2Y purinoceptor 4 (Homo sapiens) (UniProt P51582); assay: Agonist activity at P2Y4 receptor expressed in human 1321 cells at 100 uM by calcium mobilization assay; format: functional, cell-based
P2Y purinoceptor 1 [8] = target: T1, P2Y purinoceptor 1; assay: Agonist at human recombinant P2Y1 receptor expressed in human 1321 cells by calcium mobilization assay; format: functional, cell-based; procedure, shortened: as §1
[9] = target: P2Y purinoceptor 12 (Homo sapiens) (UniProt Q9H244); assay: Reversal of antagonist activity at P2Y12 receptor in human washed platelets pretreated at 50 uM for 3 mins before addition of 2-Me-S-ADP and fibrinogen; format: functional
Procedure, shortened: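 Washed human platelets were incubated with 50 µM antagonist for 3 min at 37 °C without fibrinogen. One set was then stimulated directly with 2-MeS-ADP plus fibrinogen. The other set was centrifuged once, resuspended in drug-free medium, and then stimulated. Optical aggregation was monitored for 6–8 min.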

[10] = target: P2Y purinoceptor 12 (Homo sapiens) (UniProt Q9H244); assay: Antagonist activity at P2Y12 receptor assessed as inhibition of 2-MeS-ADP-induced human platelet aggregation; format: functional
Procedure, shortened: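 Washed human platelets (ACD-anticoagulated blood, PGI2/apyrase washes) with 1 mg/mL fibrinogen at 37 °C, stirred. Concentration–response curves to 2-MeS-ADP were run alone and with antagonist at 1, 3, 10, 30 or 100 µM. Aggregation was read optically. Schild (Arunlakshana-Schild) analysis gave KB and slope.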

P2Y purinoceptor 12 (Homo sapiens), sequence (Q9H244 whole entry): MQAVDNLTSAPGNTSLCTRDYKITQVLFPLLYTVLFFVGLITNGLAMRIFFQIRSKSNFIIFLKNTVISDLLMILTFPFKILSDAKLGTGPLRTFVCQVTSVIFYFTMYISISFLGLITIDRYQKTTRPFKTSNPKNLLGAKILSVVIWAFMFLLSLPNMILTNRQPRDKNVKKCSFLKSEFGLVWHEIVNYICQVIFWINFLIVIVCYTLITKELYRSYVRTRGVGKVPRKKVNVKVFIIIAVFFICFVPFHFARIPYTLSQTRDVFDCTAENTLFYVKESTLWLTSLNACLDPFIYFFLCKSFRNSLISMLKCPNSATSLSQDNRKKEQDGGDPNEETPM
T1 sequence (P47900 whole entry): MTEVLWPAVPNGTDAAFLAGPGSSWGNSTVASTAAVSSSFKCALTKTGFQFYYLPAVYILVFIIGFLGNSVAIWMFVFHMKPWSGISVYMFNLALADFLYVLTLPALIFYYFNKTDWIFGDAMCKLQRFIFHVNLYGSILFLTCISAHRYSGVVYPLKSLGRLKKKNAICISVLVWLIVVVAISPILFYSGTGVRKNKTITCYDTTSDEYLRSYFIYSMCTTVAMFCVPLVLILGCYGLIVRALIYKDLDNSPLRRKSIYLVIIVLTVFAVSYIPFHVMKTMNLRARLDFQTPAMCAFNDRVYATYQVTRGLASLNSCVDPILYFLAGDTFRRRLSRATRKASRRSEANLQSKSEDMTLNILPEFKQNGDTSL
T3 sequence (Q15077 whole entry): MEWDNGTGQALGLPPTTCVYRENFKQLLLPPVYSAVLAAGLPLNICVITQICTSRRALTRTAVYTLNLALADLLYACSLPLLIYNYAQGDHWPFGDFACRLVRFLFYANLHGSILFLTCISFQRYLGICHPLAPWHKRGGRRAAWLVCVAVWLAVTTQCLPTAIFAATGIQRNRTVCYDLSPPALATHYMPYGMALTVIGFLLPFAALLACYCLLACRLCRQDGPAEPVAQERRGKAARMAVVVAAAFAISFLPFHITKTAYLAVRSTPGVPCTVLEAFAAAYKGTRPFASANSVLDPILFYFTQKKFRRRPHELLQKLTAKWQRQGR
P2Y purinoceptor 4 (Homo sapiens), sequence (P51582 whole entry): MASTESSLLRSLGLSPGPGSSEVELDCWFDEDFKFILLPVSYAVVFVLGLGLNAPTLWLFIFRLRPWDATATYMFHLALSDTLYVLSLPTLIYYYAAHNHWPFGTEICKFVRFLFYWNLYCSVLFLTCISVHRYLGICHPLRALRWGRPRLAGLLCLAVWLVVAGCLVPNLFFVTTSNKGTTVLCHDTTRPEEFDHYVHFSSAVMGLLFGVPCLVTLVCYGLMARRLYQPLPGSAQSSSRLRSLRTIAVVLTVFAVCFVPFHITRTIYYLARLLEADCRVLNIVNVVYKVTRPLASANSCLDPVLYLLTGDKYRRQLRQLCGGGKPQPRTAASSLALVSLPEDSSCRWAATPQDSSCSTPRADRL
T2 sequence (P41231 whole entry): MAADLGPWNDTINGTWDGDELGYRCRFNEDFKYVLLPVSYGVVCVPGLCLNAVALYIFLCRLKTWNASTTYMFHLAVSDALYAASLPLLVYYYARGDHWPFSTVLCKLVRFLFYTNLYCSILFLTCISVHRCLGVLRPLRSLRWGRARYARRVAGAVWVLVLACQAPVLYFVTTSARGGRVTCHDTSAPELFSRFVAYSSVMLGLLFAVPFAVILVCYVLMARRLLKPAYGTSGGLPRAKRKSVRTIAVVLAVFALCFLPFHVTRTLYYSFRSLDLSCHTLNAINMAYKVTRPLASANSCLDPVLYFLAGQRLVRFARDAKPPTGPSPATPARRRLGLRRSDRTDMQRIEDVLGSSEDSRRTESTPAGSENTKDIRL

SMILES | Activity (P2Y purinoceptor 1 [1]) | EC50 (P2Y purinoceptor 2 [2]) [µM] | inhibition [3] [%] | EC50 (P2Y purinoceptor 6 [4]) [µM] | Activity (P2Y purinoceptor 2 [5]) | Activity (P2Y purinoceptor 6 [6]) | Activity [7] | EC50 (P2Y purinoceptor 1 [8]) [µM] | Activity [3] | Activity [9] | Kb [10] [µM]
CCCC1O[C@@H]2[C@H](O1)[C@@H](COP(=O)(O)OP(=O)(O)OP(=O)(O)OP(=O)(O)OC[C@@H]1O[C@H](n3ccc(=O)[nH]c3=O)[C@@H](O)[C@H]1O)O[C@H]2n1ccc(=O)[nH]c1=O (stereo not given in full) | inactive | 0.098 | 44 | 30 |  |  |  |  |  |  | 
CCNC(=O)Nc1ncnc2c1ncn2[C@@H]1O[C@H](COP(=O)(O)O)C2OC(/C=C/c3ccccc3)OC21 (single isomer, unassigned) | inactive |  |  |  | inactive | inactive | inactive |  |  |  | 
Nc1ncnc2c1ncn2[C@@H]1O[C@H](COP(=O)(O)OP(=O)(O)OP(=O)(O)OP(=O)(O)OC[C@@H]2O[C@H](n3cnc4c(N)ncnc43)[C@@H](O)[C@H]2O)[C@@H](O)[C@H]1O |  | 0.072 | 63 |  |  | inactive |  | 0.426 |  |  | 
O=c1ccn([C@@H]2O[C@H](COP(=O)(O)OP(=O)(O)OP(=O)(O)OC[C@@H]3O[C@H](n4ccc(=O)[nH]c4=O)[C@@H](O)[C@H]3O)[C@H]3OC(Cc4ccccc4)O[C@H]32)c(=O)[nH]1 (stereo not given in full) | inactive |  |  | 0.154 | inactive |  |  |  |  |  | 
Nc1ncnc2c1ncn2[C@@H]1O[C@H](COP(=O)(O)O)[C@H]2OC(/C=C/c3ccccc3)O[C@H]21 (stereo not given in full) | inactive |  |  |  | inactive | inactive | inactive |  |  |  | 
O=C(Nc1ccccc1)Nc1ncnc2c1ncn2[C@@H]1O[C@H](COP(=O)(O)O)[C@H]2OC(Cc3ccccc3)O[C@H]21 (stereo not given in full) | inactive |  |  |  | inactive | inactive | inactive |  |  |  | 
O=C(Nc1ncnc2c1ncn2[C@@H]1O[C@H](COP(=O)(O)O)C2OC(Cc3ccccc3)OC21)NC1CCCC1 (single isomer, unassigned) | inactive |  |  |  | inactive | inactive | inactive |  |  |  | 
O=C(Nc1ccccc1)Nc1ncnc2c1ncn2[C@@H]1O[C@H](COP(=O)(O)O)[C@@H](O)[C@H]1O | inactive |  |  |  | inactive | inactive | inactive |  |  |  | 
O=C(Nc1ccccc1)Nc1ncnc2c1ncn2[C@@H]1O[C@H](COP(=O)(O)OP(=O)(O)O)[C@@H](O)[C@H]1O |  | 9.4 |  | 9.75 |  |  |  | 2.63 |  |  | 
CCCCCCNC(=O)Nc1ncnc2c1ncn2[C@@H]1O[C@H](COP(=O)(O)O)C2OC(C#Cc3ccccc3)OC21 (single isomer, unassigned) | inactive |  |  |  | inactive | inactive | inactive |  |  |  | 
CCNC(=O)Nc1ncnc2c1ncn2[C@@H]1O[C@H](COP(=O)(O)O)C2O[C@H](/C=C/c3ccccc3)OC21 (single isomer, unassigned) | inactive |  |  |  | inactive | inactive | inactive |  |  |  | 
O=c1ccn([C@@H]2O[C@H](COP(=O)(O)OP(=O)(O)OP(=O)(O)OC[C@@H]3O[C@H](n4ccc(=O)[nH]c4=O)[C@@H](O)[C@H]3O)[C@@H](O)[C@H]2O)c(=O)[nH]1 | inactive | 13.5 |  | 0.4 |  |  |  |  | inactive |  | 
O=C(Nc1ccccc1)Nc1ncnc2c1ncn2[C@@H]1O[C@H](COP(=O)(O)O)C2OC(C#Cc3ccccc3)OC21 (single isomer, unassigned) | inactive |  |  |  | inactive | inactive | inactive |  |  |  | 
Nc1ncnc2c1ncn2[C@@H]1O[C@H](COP(=O)(O)O)[C@H]2O[C@@H](Cc3ccccc3)O[C@H]21 | inactive |  | 47 |  | inactive | inactive | inactive |  |  |  | 
CCNC(=O)Nc1ncnc2c1ncn2[C@@H]1O[C@H](COP(=O)(O)O)[C@H]2OC(c3ccccc3)O[C@H]21 (stereo not given in full) | inactive |  |  |  | inactive | inactive | inactive |  |  |  | 
O=C(Nc1ccccc1)Nc1ncnc2c1ncn2[C@@H]1O[C@H](COP(=O)(O)O)C2OC(/C=C/c3ccccc3)OC21 (single isomer, unassigned) | inactive |  |  |  | inactive | inactive | inactive |  |  |  | 
O=c1ccn([C@@H]2O[C@H](COP(=O)(O)OP(=O)(O)OP(=O)(O)OP(=O)(O)OC[C@@H]3O[C@H](n4ccc(=O)[nH]c4=O)[C@H]4OC(Cc5ccccc5)O[C@H]43)[C@H]3OC(Cc4ccccc4)O[C@H]32)c(=O)[nH]1 (stereo not given in full) | inactive | 14.6 |  |  |  | > 5% |  |  |  | Active | 0.249
Nc1ncnc2c1ncn2[C@@H]1O[C@H](COP(=O)(O)O)[C@H]2O[C@@H](c3ccccc3)O[C@H]21 | inactive |  | 75 |  | inactive | inactive | inactive |  |  |  | 
CCNC(=O)Nc1ncnc2c1ncn2[C@@H]1O[C@H](COP(=O)(O)O)[C@H]2OC(Cc3ccccc3)O[C@H]21 (stereo not given in full) | inactive |  |  |  | inactive | inactive | inactive |  |  |  | 
Nc1ncnc2c1ncn2[C@@H]1O[C@H](COP(=O)(O)O)[C@H]2OC(C#Cc3ccccc3)O[C@H]21 (stereo not given in full) | inactive |  |  |  | inactive | inactive | inactive |  |  |  | 
CCCCCCNC(=O)Nc1ncnc2c1ncn2[C@@H]1O[C@H](COP(=O)(O)O)C2OC(/C=C/c3ccccc3)OC21 (single isomer, unassigned) | inactive |  |  |  | inactive | inactive | inactive |  |  |  | 
CCCCCCNC(=O)Nc1ncnc2c1ncn2[C@@H]1O[C@H](COP(=O)(O)O)[C@H]2OC(Cc3ccccc3)O[C@H]21 (stereo not given in full) | inactive |  |  |  | inactive | inactive | inactive |  |  |  | 
Nc1ncnc2c1ncn2[C@@H]1O[C@H](COP(=O)(O)OP(=O)(O)O)[C@H]2O[C@@H](Cc3ccccc3)O[C@H]21 |  | 13.9 |  |  |  | inactive |  | 4.39 |  |  | 
O=c1ccn([C@@H]2O[C@H](COP(=O)(O)OP(=O)(O)OP(=O)(O)OP(=O)(O)OC[C@@H]3O[C@H](n4ccc(=O)[nH]c4=O)[C@@H](O)[C@H]3O)[C@@H](O)[C@H]2O)c(=O)[nH]1 | inactive |  |  | 18.6 |  |  |  |  | inactive |  | 
